The test system of experiment [1] is HeLa. Nature of the experiment: Induction of apoptosis in human HeLa cells assessed as late apoptotic cells at 1 uM after 8 hrs by annexin-V FITC/propidium iodide staining based flow cytometric analysis relative to control. The format is functional. In a few lines: (§1)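 Cells were grown in DMEM with 10% heat-inactivated FBS at 37 °C and 5% CO₂, then plated at 500,000 cells/well in 24-well plates. They were treated from a DMSO stock (DMSO ≤0.1%) for 8, 12 or 16 h. After a PBS wash, cells were resuspended in binding buffer (10 mM HEPES pH 7.4, 2.5 mM CaCl₂, 140 mM NaCl, 0.1% BSA), stained 40 min with FITC-annexin V, then with PI, and run on the flow cytometer immediately. Values are the mean of three independent experiments.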

The subject of experiment [2] is HeLa. Kind of experiment: Induction of apoptosis in human HeLa cells assessed as necrotic cells at 1 uM after 16 hrs by annexin-V FITC/propidium iodide staining based flow cytometric analysis relative to control. The format is functional. In a few lines: as §1
(Flow cytometry measures light scatter and fluorescence of single cells or particles in a stream.)

In experiment [3] the target is T1, MAP kinase p38 (Homo sapiens) (UniProt O15264+Q15759+Q16539+P53778). Kind of experiment: Activation of MAPK p38 phosphorylation in human HeLa cells assessed as increase in ratio of phosphorylated p38 to total p38 level at 5 uM by ELISA. The format is cell-based. The method, boiled down: (§2)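 Cell-based ELISA: HeLa or MCF-7 cells (20×10^3/well) grown overnight at 37 °C, 5% CO2, treated with 5 μM, then fixed and blocked. Probed with rabbit anti-total and anti-phospho P38, JNK or ERK1/2 (1:100), then HRP anti-rabbit IgG. Result is the phospho/total ratio; inhibitor arms use […], […] or SP600125. n=3.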
A general note: In an ELISA, binding on a coated surface is turned into a signal by an enzyme label.

Experiment [4] deals with T1, MAP kinase p38 (Homo sapiens). Kind of experiment: Activation of MAPK p38 phosphorylation in human HeLa cells assessed as increase in ratio of phosphorylated p38 to total p38 level at 5 uM in presence of p38 kinase inhibitor […] by ELISA. The format is cell-based. In a few lines: as §2
Experiment [5] has as its system MCF7. Kind of experiment: Induction of apoptosis in human MCF7 cells assessed as necrotic cells at 1 uM after 16 hrs by annexin-V FITC/propidium iodide staining based flow cytometric analysis relative to control. In kind it is functional. In a few lines: as §1
The subject of experiment [6] is MCF7. Kind of experiment: Induction of apoptosis in human MCF7 cells assessed as viable cells at 1 uM after 16 hrs by annexin-V FITC/propidium iodide staining based flow cytometric analysis relative to control. In kind it is functional. Particulars: MCF7, 16 h, read-out: Activity. In a few lines: as §1
The test system of experiment [7] is MCF7. Kind of experiment: Induction of ROS generation in human MCF7 cells at 5 uM after 12 hrs by CM-H2DCFDA staining-based FACS analysis. The format is functional, cell-based. The method, boiled down:
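CM-H2DCFDA ROS: HeLa or MCF-7 cells at 2×10^6/well in 6-well plates treated with 5 μM (final) for 12 or 24 h at 37 °C. Cells harvested, washed with PBS, stained with CM-H2DCFDA in PBS 30 min at 37 °C, washed with ice-cold PBS. Read by FACScan with 488 nm argon laser.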

Experiment [8] can be described thus: (§3) Cytotoxicity against human SW680 cells assessed as reduction in cell viability after 4 hrs by MTT assay. The format is functional, cell-based.
The species named for experiment [9] is Homo sapiens. Described as §3. In kind it is functional, cell-based.
The subject of experiment [10] is Detroit 562. Nature of the experiment: Cytotoxicity against human Detroit 562 cells assessed as reduction in cell viability after 4 hrs by MTT assay. In kind it is functional, cell-based. Background: Formazan colour is commonly taken as a measure of viable cells.
The subject of experiment [11] is HeLa. Nature of the experiment: Induction of apoptosis in human HeLa cells assessed as change in Bid level at 1 to 3 uM after 24 hrs by Western blot analysis. The format is functional, cell-based. The method, boiled down: (§4)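 Cells were treated at 1, 3 and 5 µM for 24 h at 37 °C. Lysis was in ice-cold Triton X-100 buffer with protease and phosphatase inhibitors; nuclear proteins were extracted separately. Protein was quantified by BCA. Lysates were separated by electrophoresis, transferred to nitrocellulose and blocked in non-fat milk for 1 h. Primary antibody was applied overnight at 4 °C and secondary for 1 h at 28 °C. Detection was by enhanced chemiluminescence.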

For experiment [12], the species on record is Homo sapiens. Kind of experiment: Inhibition of PKA phosphorylation (unknown origin) at 50 uM after 5 to 60 mins by bioluminescence assay relative to control. The method, boiled down:
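Kinase activity measured with compound at 1, 5, 10 and 50 μM, using a Kinase Reaction Rate Kit. Phosphorylation was followed by bioluminescent monitoring of ATP consumption, with light read at 5 min and 1 h. Staurosporine served as positive control. Data given as % kinase inhibition (% of control activity), from two separate experiments.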

The target in experiment [13] is T2, Tyrosine-protein phosphatase non-receptor type 1 (Homo sapiens) (UniProt P18031).
T2 sequence (whole entry): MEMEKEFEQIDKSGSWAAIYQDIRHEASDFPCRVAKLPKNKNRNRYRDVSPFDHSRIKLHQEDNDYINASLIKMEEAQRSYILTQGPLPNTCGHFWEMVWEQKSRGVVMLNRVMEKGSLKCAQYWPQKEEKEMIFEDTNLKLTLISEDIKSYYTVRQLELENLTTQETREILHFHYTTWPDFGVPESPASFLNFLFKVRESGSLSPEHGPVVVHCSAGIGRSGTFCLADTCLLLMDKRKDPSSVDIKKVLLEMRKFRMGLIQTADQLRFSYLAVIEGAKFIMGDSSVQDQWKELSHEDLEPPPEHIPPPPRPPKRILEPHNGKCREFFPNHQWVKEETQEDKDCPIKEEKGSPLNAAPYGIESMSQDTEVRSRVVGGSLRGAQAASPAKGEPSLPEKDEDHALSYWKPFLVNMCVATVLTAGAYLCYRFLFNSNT
Nature of the experiment: Inhibition of recombinant human PTP1B using 6,8-difluoro-4-methylumbelliferyl phosphate fluorogenic substrate measured over 30 mins by fluorescence assay. The method, boiled down:
(§5)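 Recombinant human PTP1B, 1.56 ng/well, in buffer of 25 mM HEPES, 50 mM NaCl, 2.5 mM EDTA, DTT and 0.01 mg/mL human albumin. Preincubated with compound for 30 min in the dark, then DiFMUP added (25 μL of 10 μM solution). Fluorescence read after 10 min (ex 360/em 465 nm). Triplicates; % inhibition relative to PTP inhibitor IV (0.16 mM) and buffer controls.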

In experiment [14] the test system is HeLa. Kind of experiment: Induction of apoptosis in human HeLa cells assessed as late apoptotic cells at 1 uM after 12 hrs by annexin-V FITC/propidium iodide staining based flow cytometric analysis relative to control. In kind it is functional. In a few lines: as §1
Experiment [15] concerns MCF7. Kind of experiment: Induction of apoptosis in human MCF7 cells assessed as change in Bid level at 1 to 3 uM after 24 hrs by Western blot analysis. In kind it is functional, cell-based. The method, boiled down: as §4
Experiment [16] deals with HeLa. Kind of experiment: Induction of apoptosis in human HeLa cells assessed as viable cells at 1 uM after 12 hrs by annexin-V FITC/propidium iodide staining based flow cytometric analysis relative to control. In kind it is functional. Particulars: read-out: Activity. In a few lines: as §1
The test system of experiment [17] is HeLa. Nature of the experiment: Induction of apoptosis in human HeLa cells assessed as effect on Mcl-1 long level at 1 to 3 uM after 24 hrs by Western blot analysis. In kind it is functional, cell-based. The method, boiled down:
as §4

Experiment [18] has as its target c-Jun N-terminal kinase, JNK (Homo sapiens) (UniProt P45983+P53779+P45984). Nature of the experiment: Activation of JNK phosphorylation in human MCF7 cells assessed as increase in ratio of phosphorylated JNK to total JNK level at 5 uM in presence of JNK inhibitor SP600125 by ELISA. The format is cell-based. In a few lines: as §2
The target of experiment [19] is T2, Tyrosine-protein phosphatase non-receptor type 1 (Homo sapiens). Kind of experiment: Inhibition of recombinant human PTP1B using 6,8-difluoro-4-methylumbelliferyl phosphate fluorogenic substrate at 50 uM measured over 30 mins by fluorescence assay relative to control. In a few lines:
as §5

The structures appear in SMILES notation. The source made the active and inactive calls. No cut-off for these calls is given here.

As a reminder, the IC50 is the concentration needed to halve the response being measured. As usually defined, the inhibition is the drop in the measured response relative to a control, in per cent.

On to `Cn1cc(/C=N\NC(=O)c2cn(C)c3ccc(Br)cc23)c2ccccc21`, for which the Activity in experiment [1] is 11.5%; in [2], 1.77%; in [5], 4.71%; in [9] it was “Dose-dependent effect”; in experiment [10] it was “Dose-dependent effect”; in experiment [14], 18.42%. Further, the outcome in experiment [3] and in [7] was Active. In addition, the result in experiment [4], in experiment [11], in experiment [15], in experiment [17] and in experiment [18] was inactive. In addition, the viability at 1 µM in experiment [6] was found to be 20.4%; in experiment [16] it was 47.8%. For the same compound, the half-maximal inhibitory concentration (IC50) in [8] is 2.77 µM; in experiment [10] (Detroit 562, 4 h), 22.7 µM. Also, the inhibition in experiment [12] was 45%; in experiment [13], “Dose-dependent effect”; in experiment [19] it was 48%.
